Assay results: ChEMBL document CHEMBL5335820, “Novel quinolinepiperazinyl-aryltetrazoles targeting the blood stage of Plasmodium falciparum” (RSC Med Chem, 2024)

Tests used:
[1] = test system: Plasmodium falciparum; assay: Antiplasmodial activity against chloroquine sensitive Plasmodium falciparum 3D7 infected in human erythrocytes assessed as inhibition of parasite growth incubated for 72 hrs by SYBR green I staining based fluorescence plate reader analysis; format: functional, organism-based; conditions: 3D7, Erythrocyte
Summary of the method: (§1)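 Pf3D7 or PfINDO was cultured in O+ human erythrocytes at 37 °C under 5% O2/5% CO2/90% N2 and ring-synchronised with 5% sorbitol. Cultures were exposed to 0–100 μM in triplicate for 72 h, with final DMSO 0.4%. After SYBR Green I lysis buffer (1 h, dark, 37 °C), fluorescence was read at 485/530 nm. Chloroquine-well counts were subtracted as background, and IC50 was obtained by non-linear regression.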

[2] = test system: Plasmodium falciparum; assay: Antiplasmodial activity against chloroquine resistant Plasmodium falciparum INDO infected in human erythrocytes assessed as inhibition of parasite growth at 100 uM incubated for 72 hrs by SYBR green I staining based fluorescence plate reader analysis relative to control; format: functional; conditions: Erythrocyte
Summary of the method: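 Single-concentration screen at 100 μM against PfINDO, triplicate wells, 72 h. Final DMSO was 0.4%. Growth was read by SYBR Green I lysis (excitation 485, emission 530 nm) and expressed relative to untreated culture, taken as 100% growth.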

[3] = Selectivity index, ratio of CC50 for human Huh-7 cells to IC50 for antiplasmodial activity against chloroquine resistant Plasmodium falciparum INDO infected in human erythrocytes; format: toxicity, cell-based; conditions: read-out: Ratio CC50/IC50
Summary of the method: (§2)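 Selectivity index = CC50 / PfINDO IC50. CC50 came from MTT assays: 10^4 HEK293 or HUH7 cells per well, seeded overnight and exposed to 0–100 μM for 24 h, then MTT for 4 h at 37 °C with formazan dissolved in DMSO and read at A570. Controls were 0.8% DMSO (full growth) and 10% DMSO (zero growth).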

[4] = Resistance index, ratio of IC50 of chloroquine resistant Plasmodium falciparum INDO to chloroquine sensitive Plasmodium falciparum 3D7; format: functional
Summary of the method: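 Resistance index = IC50 against PfINDO / IC50 against Pf3D7. Both IC50s came from 72 h SYBR Green I assays.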

[5] = Cytotoxicity against human Huh-7 cells assessed as reduction in cell viability incubated for 24 hrs by MTT assay; format: toxicity, cell-based
[6] = test system: Plasmodium falciparum; assay: Antiplasmodial activity against chloroquine resistant Plasmodium falciparum INDO infected in human erythrocytes assessed as inhibition of parasite growth incubated for 72 hrs by SYBR green I staining based fluorescence plate reader analysis; format: functional, organism-based; conditions: Erythrocyte; summary of the method: as §1
[7] = Cytotoxicity against human HEK293 cells assessed as reduction in cell viability incubated for 24 hrs by MTT assay; format: toxicity, cell-based
[8] = Selectivity index, ratio of CC50 for human HEK293 cells to IC50 of chloroquine resistant Plasmodium falciparum INDO infected in human erythrocytes; format: toxicity, cell-based; conditions: read-out: Ratio CC50/IC50; summary of the method: as §2
[9] = test system: Plasmodium falciparum; assay: Antiplasmodial activity against chloroquine sensitive Plasmodium falciparum 3D7 infected in human erythrocytes assessed as inhibition of parasite growth at 100 uM incubated for 72 hrs by SYBR green I staining based fluorescence plate reader analysis relative to control; format: functional; conditions: 3D7, Erythrocyte
Summary of the method: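 Pf3D7 grown in O+ human erythrocytes at 4% haematocrit, Albumax (0.05%)-RPMI, 37 °C, 5% O2/5% CO2/90% N2, sorbitol-synchronised at ring stage. Single-point screen at 100 μM, final DMSO 0.4%, triplicate wells, 72 h. Read-out by SYBR Green I lysis buffer (Tris pH 7.5, EDTA, saponin, Triton X-100), 1 h dark at 37 °C, ex 485/em 530 nm. Growth expressed relative to untreated culture.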

[10] = test system: Plasmodium falciparum; assay: Antimalarial activity against chloroquine resistant early schizont Plasmodium falciparum INDO infected in human erythrocytes assessed as inhibition of parasite growth incubated for 12 hrs; format: functional, organism-based; conditions: Erythrocyte
Summary of the method: (§3)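 PfINDO cultures were staged at 0–6 h (rings), 18–22 h (trophozoites), 30–34 h (early schizonts) and 40–44 h (late schizonts) post-invasion. Each was exposed to varying concentrations for 12 h, washed free of compound by centrifugation, and grown 48 h in drug-free medium. IC50 came from growth curves, with untreated culture as 100% and chloroquine-treated culture as 0% growth.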

[11] = test system: Plasmodium falciparum; assay: Antimalarial activity against chloroquine resistant late schizont Plasmodium falciparum INDO infected in human erythrocytes assessed as inhibition of parasite growth incubated for 12 hrs; format: functional, organism-based; conditions: Erythrocyte; summary of the method: as §3
[12] = test system: Plasmodium falciparum; assay: Antimalarial activity against chloroquine resistant trophozoites-stage Plasmodium falciparum INDO infected in human erythrocytes assessed as inhibition of parasite growth incubated for 12 hrs; format: functional, organism-based; conditions: Erythrocyte; summary of the method: as §3
[13] = test system: Plasmodium falciparum; assay: Antiplasmodial activity against chloroquine resistant ring-stage Plasmodium falciparum INDO infected in human erythrocytes assessed as inhibition of parasite growth incubated for 12 hrs; format: functional, organism-based; conditions: Erythrocyte; summary of the method: as §3

## O=C(Cn1nnc(-c2ccc(Cl)cc2)n1)N1CCN(c2ccnc3cc(Cl)ccc23)CC1
[1]
  IC50: 32.1 µM
[2]
  inhibition at 100 µM: > 50%
[3]
  selectivity ratio: > 28.7
[4]
  Ratio IC50: 0.43
[5]
  CC50 at 24 h: > 400 µM
[6]
  IC50: 14 µM
[7]
  CC50 at 24 h: > 400 µM
[8]
  selectivity ratio: 28.7
[9]
  inhibition at 100 µM: > 50%

## O=C(Cn1nnc(-c2ccc([N+](=O)[O-])cc2)n1)N1CCN(c2ccnc3cc(Cl)ccc23)CC1
[1]
  IC50: 1.65 µM
[2]
  inhibition at 100 µM: > 50%
[3]
  selectivity ratio: > 179
[4]
  Ratio IC50: 1.36
[5]
  CC50 at 24 h: > 400 µM
[6]
  IC50: 2.24 µM
[10]
  IC50: 5.46 µM
[11]
  IC50: 6.29 µM
[7]
  CC50 at 24 h: > 400 µM
[12]
  IC50: 4.72 µM
[8]
  selectivity ratio: 179
[9]
  inhibition at 100 µM: > 50%
[13]
  IC50: 10.3 µM

## Fc1cccc(-c2nnn(CCCN3CCN(c4ccnc5cc(Cl)ccc45)CC3)n2)c1
[1]
  IC50: 22.9 µM
[2]
  inhibition at 100 µM: > 50%
[3]
  selectivity ratio: > 28.1
[4]
  Ratio IC50: 0.62
[5]
  CC50 at 24 h: > 400 µM
[6]
  IC50: 14.2 µM
[7]
  CC50 at 24 h: > 400 µM
[8]
  selectivity ratio: 28.1
[9]
  inhibition at 100 µM: > 50%

## COc1cccc(-c2nnn(CCCN3CCN(c4ccnc5cc(Cl)ccc45)CC3)n2)c1
[1]
  IC50: 9.9 µM
[2]
  inhibition at 100 µM: > 50%
[3]
  selectivity ratio: > 52.2
[4]
  Ratio IC50: 0.77
[5]
  CC50 at 24 h: > 400 µM
[6]
  IC50: 7.66 µM
[7]
  CC50 at 24 h: 342 µM
[8]
  selectivity ratio: 44.6
[9]
  inhibition at 100 µM: > 50%

## CC(C)c1ccc(-c2nnn(CC(=O)N3CCN(c4ccnc5cc(Cl)ccc45)CC3)n2)cc1
[1]
  IC50: 15.9 µM
[2]
  inhibition at 100 µM: > 50%
[3]
  selectivity ratio: > 60.1
[4]
  Ratio IC50: 0.42
[5]
  CC50 at 24 h: > 400 µM
[6]
  IC50: 6.66 µM
[10]
  IC50: 21.5 µM
[11]
  IC50: 26.7 µM
[7]
  CC50 at 24 h: > 400 µM
[12]
  IC50: 24.9 µM
[8]
  selectivity ratio: 60.1
[9]
  inhibition at 100 µM: > 50%
[13]
  IC50: 18.5 µM

## Clc1ccc2c(N3CCN(CCCn4nnc(-c5cccc(Br)c5)n4)CC3)ccnc2c1
[1]
  IC50: 3.84 µM
[2]
  inhibition at 100 µM: > 50%
[3]
  selectivity ratio: > 56.8
[4]
  Ratio IC50: 1.83
[5]
  CC50 at 24 h: > 400 µM
[6]
  IC50: 7.05 µM
[10]
  IC50: 8.24 µM
[11]
  IC50: 4.62 µM
[7]
  CC50 at 24 h: > 400 µM
[12]
  IC50: 7.31 µM
[8]
  selectivity ratio: 56.8
[9]
  inhibition at 100 µM: > 50%
[13]
  IC50: 8.67 µM

## O=[N+]([O-])c1cccc(-c2nnn(CCCN3CCN(c4ccnc5cc(Cl)ccc45)CC3)n2)c1
[1]
  IC50: 9.17 µM
[2]
  inhibition at 100 µM: > 50%
[3]
  selectivity ratio: 4.45
[4]
  Ratio IC50: 1.76
[5]
  CC50 at 24 h: 72 µM
[6]
  IC50: 16.2 µM
[7]
  CC50 at 24 h: > 400 µM
[8]
  selectivity ratio: 24.7
[9]
  inhibition at 100 µM: > 50%

## O=C(Cn1nnc(-c2cccc(F)c2)n1)N1CCN(c2ccnc3cc(Cl)ccc23)CC1
[1]
  IC50: 8.14 µM
[2]
  inhibition at 100 µM: > 50%
[3]
  selectivity ratio: > 47.3
[4]
  Ratio IC50: 1.04
[5]
  CC50 at 24 h: > 400 µM
[6]
  IC50: 8.46 µM
[7]
  CC50 at 24 h: > 400 µM
[8]
  selectivity ratio: 47.3
[9]
  inhibition at 100 µM: > 50%

## COc1ccc(-c2nnn(CCCN3CCN(c4ccnc5cc(Cl)ccc45)CC3)n2)cc1OC
[1]
  IC50: 4.84 µM
[2]
  inhibition at 100 µM: > 50%
[3]
  selectivity ratio: 21.7
[4]
  Ratio IC50: 1.23
[5]
  CC50 at 24 h: 129 µM
[6]
  IC50: 5.97 µM
[7]
  CC50 at 24 h: > 400 µM
[8]
  selectivity ratio: 67
[9]
  inhibition at 100 µM: > 50%

## CC(C)c1ccc(-c2nnn(CCCN3CCN(c4ccnc5cc(Cl)ccc45)CC3)n2)cc1
[1]
  IC50: 3.12 µM
[2]
  inhibition at 100 µM: > 50%
[3]
  selectivity ratio: > 47.8
[4]
  Ratio IC50: 2.69
[5]
  CC50 at 24 h: > 400 µM
[6]
  IC50: 8.37 µM
[7]
  CC50 at 24 h: > 400 µM
[8]
  selectivity ratio: 47.8
[9]
  inhibition at 100 µM: > 50%

## O=C(Cn1nnc(-c2cccc(Br)c2)n1)N1CCN(c2ccnc3cc(Cl)ccc23)CC1
[1]
  IC50: 10.5 µM
[2]
  inhibition at 100 µM: > 50%
[3]
  selectivity ratio: > 44.5
[4]
  Ratio IC50: 0.86
[5]
  CC50 at 24 h: > 400 µM
[6]
  IC50: 8.99 µM
[7]
  CC50 at 24 h: > 400 µM
[8]
  selectivity ratio: 44.5
[9]
  inhibition at 100 µM: > 50%

## Clc1cccc(-c2nnn(CCCN3CCN(c4ccnc5cc(Cl)ccc45)CC3)n2)c1
[1]
  IC50: 10.7 µM
[2]
  inhibition at 100 µM: > 50%
[3]
  selectivity ratio: > 20.1
[4]
  Ratio IC50: 1.87
[5]
  CC50 at 24 h: > 400 µM
[6]
  IC50: 19.9 µM
[7]
  CC50 at 24 h: > 400 µM
[8]
  selectivity ratio: 20.1
[9]
  inhibition at 100 µM: > 50%

## Cc1ccc(-c2nnn(CCCN3CCN(c4ccnc5cc(Cl)ccc45)CC3)n2)cc1
[1]
  IC50: 8 µM
[2]
  inhibition at 100 µM: > 50%
[3]
  selectivity ratio: 48.8
[4]
  Ratio IC50: 0.79
[5]
  CC50 at 24 h: 310 µM
[6]
  IC50: 6.35 µM
[7]
  CC50 at 24 h: > 400 µM
[8]
  selectivity ratio: 63
[9]
  inhibition at 100 µM: > 50%

## O=C(Cn1nnc(-c2ccc(F)cc2)n1)N1CCN(c2ccnc3cc(Cl)ccc23)CC1
[1]
  IC50: 15.6 µM
[2]
  inhibition at 100 µM: > 50%
[3]
  selectivity ratio: 1.95
[4]
  Ratio IC50: 0.8
[5]
  CC50 at 24 h: 24.2 µM
[6]
  IC50: 12.4 µM
[7]
  CC50 at 24 h: > 400 µM
[8]
  selectivity ratio: 32.2
[9]
  inhibition at 100 µM: > 50%

## O=C(Cn1nnc(-c2ccc(Br)cc2)n1)N1CCN(c2ccnc3cc(Cl)ccc23)CC1
[1]
  IC50: 17.5 µM
[2]
  inhibition at 100 µM: > 50%
[3]
  selectivity ratio: > 35.6
[4]
  Ratio IC50: 0.64
[5]
  CC50 at 24 h: > 400 µM
[6]
  IC50: 11.2 µM
[7]
  CC50 at 24 h: > 400 µM
[8]
  selectivity ratio: 35.6
[9]
  inhibition at 100 µM: > 50%
